# bCat nuc transl = modulators of beta-catenin nuclear translocation, primary screen, imaging, HeLa cells, immunofluorescence, high-content | 0.3% of 190,000 active | nuclear translocation activity, % at 5 µM | AID 1665, 2009;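 active = nuclear translocation activity above 50% at 5 µM, with a well cell count of 50 or more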;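 also: per-cell ratio of nuclear to cytoplasmic median beta-catenin stain intensity; plate controls were DMSO negative control for no effect and GSK-3 inhibitor IX positive control for full effect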
#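 Assay system: human HeLa cells, native beta-catenin; doses: 5 µM primary, 0.02–20 µM confirmation; incubation: compound treatment 24 h, 37°C, 5% CO2; technique: fluorescence imaging of beta-catenin antibody stain plus DAPI; measure: % activation, nuclear-to-cytoplasmic median beta-catenin signal ratio per cell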
# MT stabilizer = microtubule stabilizers in HeLa cells, primary screen, imaging, high-content imaging | HeLa tubulin immunostaining HCS, 24 h; share of cells brighter than vehicle mean+2SD | % tubulin-high responders, % at 10 µM | 0.83% of 200,000 active;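 active = plate Z-score above 3 for both tubulin-high and condensed-nucleus cell shares, with cell loss under 80%, at 10 µM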;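 also: anti alpha tubulin signal scored within the nucleus-defined area of each cell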
# BaF3 tox = parental Ba/F3 cell viability inhibition, counter-screen for JAK2V617F inhibitor project, murine pro-B, CellTiter-Glo luminescence; inhibition, % at 5.6 µM; 1.1% of 220,000 active; AID 1486, 2009; CellTiter-Glo ATP luminescence;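 active = inhibition above a per-campaign cutoff, the mean inhibition of all tested compounds plus 3 SD, cut at about 27% in these data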;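 also: 0% = DMSO wells and 100% = JAK Inhibitor I control wells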
# Ba/F3 V617F tox = reduced viability of JAK2V617F-dependent Ba/F3 cells, primary screen, JAK2V617F inhibitor project, cell-based, Ba/F3 EpoR-JAK2V617F, luminescence; ATP luminescence; inhibition, % at 5.6 µM; 1.1% of 220,000 active;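 active = inhibition above the campaign mean plus 3 SD over all tested compounds, cut at about 24% in these data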;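 also: cytokine-independent growth of Ba/F3 cells driven by EpoR plus mutant JAK2; 0% = DMSO-treated cells and 100% = JAK inhibitor I control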
# L major viab = Leishmania major promastigote growth inhibition, primary screen | inhibition, % at 10 µM | 9% of 200,000 active | Leishmania major promastigotes, resazurin fluorescence viability; in the data active = inhibition above about 50%;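 also: promastigotes grown with compound for 44 hours at 28 °C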
# APP 5UTR inh = inhibitors of APP translation via 5'UTR reporter, primary screen, APP 5'UTR luciferase, SH-SY5Y cells | 0.82% of 190,000 active | inhibition, % at 2 µM | SH-SY5Y APP 5'UTR-luciferase reporter, luminescence;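 active = inhibition above a set limit, derived from the sample mean plus 3 SD, cut at about 45% in these data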
# BaF3 parental 2 = parental Ba/F3 cell viability inhibition, counter-screen for JAK2V617F inhibitor project, murine pro-B, CellTiter-Glo luminescence; 31% of 580 active; AID 1520, 2009; shares compounds with Ba/F3 V617F tox; inhibition, % at 5.6 µM; cells kept alive by added IL-3;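 active = cell growth inhibition above the hit limit set in the earlier mutant JAK2 cell screen, cut at about 27% in these data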;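 also: plate controls were DMSO-treated cells for no effect and JAK Inhibitor I control wells for full effect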
# JAK2V617F confrm = viability loss in Ba/F3 EpoR-JAK2V617F cells, confirmation, JAK2V617F inhibitor project, cell-based, luminescence, triplicate; shares compounds with Ba/F3 V617F tox; CellTiter-Glo luminescence; inhibition, % at 5.6 µM; 66% of 580 active; AID 1521, 2009;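 active = mean inhibition above the hit cutoff derived in the earlier primary screen, cut at about 25% in these data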;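 also: 0% = DMSO-treated cells and 100% = JAK inhibitor I control wells; higher means lower luminescence from reduced cell ATP and viability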
# * = called active by the depositor; x = no result shown. This is a sample that favours compounds with a hit; in the whole collection about 9.6% have one here.
SMILES,bCat nuc transl,MT stabilizer,BaF3 tox,Ba/F3 V617F tox,L major viab,APP 5UTR inh,BaF3 parental 2,JAK2V617F confrm
Cc1ccc(-c2nc(N/N=C/c3cccnc3)c3ccccc3n2)cc1,x,2,6,-2,-3,-26,x,x
COc1ccc(C2=Nn3c(nnc3C3CCCCC3)SC2)cc1OC,x,3,10,25*,50*,-14,13,51*
COC(=O)c1ccc(CNC(=O)COC(=O)Cc2ccsc2)cc1,0,3,-2,-4,-3,-1,x,x
COc1cc(/C=C2\COC/C(=C\c3ccc(O)c(OC)c3)C2=O)ccc1O,-1,x,-8,25*,x,x,14,91*
CCOc1ccccc1C(=O)Nc1cnn(Cc2ccc(F)cc2)c1,-2,2,7,2,3,6,x,x
Cc1nc2ccc(S(=O)(=O)NC(C(=O)NCc3ccco3)C(C)C)cc2s1 (configuration not stated),-1,5,5,-2,-10,-16,x,x
CCc1ccc(/C=N/NC(=O)c2cc(C3CC3)nc3ccccc23)s1,x,41*,22,42*,15,44,63*,95*
O=C(Nc1ccc(F)cc1F)N1CCCN(c2ccc(C(F)(F)F)cn2)CC1,1,x,2,4,x,x,x,x
O=C(CC1NCCc2ccccc21)Nc1ccccc1 (configuration not stated),1,2,4,0,-4,-24,x,x
C=CCNc1nc(N)c(C(=O)Nc2cc(C)on2)s1,x,2,4,0,9,11,x,x
C=CCn1c(CNC(=O)c2ccco2)nnc1SCC(=O)N1c2ccccc2Sc2ccccc21,x,3,22,71*,8,-2,-1,-1
CCOc1cc(C#N)c(NC(=O)c2ccco2)cc1OCC,8,40*,15,39*,-1,-12,17,24*
Oc1ccc(/C=N/Nc2nccnc2Cl)c(O)c1,x,4,8,32*,100*,x,71*,91*
Nc1cc(S(=O)(=O)Nc2ccccc2Cl)ccc1N1CCCC1,2,x,4,-2,x,x,x,x
COc1ccc(/C=C/C(=O)c2cc(F)ccc2OC(=O)c2ccccc2C)cc1OC,40,9,2,39*,60*,97*,29*,97*
CCCCN(CC)Cc1ccc(CNC(=O)Nc2ccc(F)cc2)o1,x,1,15,48*,98*,12,8,39*
CCCn1c(CC)nc([N+](=O)[O-])c1S(=O)(=O)c1ccccc1,0,1,8,49*,100*,14,-2,70*
COCc1cc(C)nc(SCC(=O)c2ccc(O)c(O)c2)c1C#N,-2,6,26,23*,4,6,30*,80*
Cc1cccc(CS(=O)(=O)c2nnc([C@H](Cc3ccccc3)NC(=O)OC(C)(C)C)o2)c1,x,1,1,44*,1,72*,12,82*
CCCSC(=S)c1c(C)[nH]n(-c2ccccc2)c1=O,0,x,-1,-4,x,x,x,x
O=C(CN1CCN(c2ccc(O)cc2)CC1)Nc1cc(S(=O)(=O)N2CCCC2)ccc1Cl,-2,7,15,-1,42,14,x,x
O=C(Nc1ccc(C#Cc2ccccc2)cc1)C1CC1,9,1,12,38*,22,-110,2,7
COc1ccc(F)cc1C(=O)C1CCCN(C(=O)c2cccc(N(C)C)c2)C1 (configuration not stated),-3,5,5,102*,1,-11,-3,7
Cc1ccc(C(=O)c2c(C)oc3c2C(=O)C(=O)c2ccccc2-3)cc1,-1,6,3,27*,100*,-15,1,33*
CN1CCN(C(=S)Nc2ccc(Cl)c(Cl)c2)CC1,x,4,17,43*,67*,22,23,46*
SMILES,bCat nuc transl,MT stabilizer,BaF3 tox,Ba/F3 V617F tox,L major viab,APP 5UTR inh,BaF3 parental 2,JAK2V617F confrm
C/C(=N\N=C(N)N)c1cc(Cl)ccc1Cl,0,3,8,44*,28,-26,-4,23
O=C(Nc1ccc(S(=O)(=O)Nc2ncccn2)cc1)c1ccc(S(=O)(=O)N2CCCC2)cc1,-4,7,1,-4,18,-10,x,x
CC1CCN(CCCNC(=O)c2cc3c(Cl)nc4ccccc4c3s2)CC1,3,3,11,34*,100*,10,4,71*
S=c1nc(-c2ccccc2)[nH]c2ccc(Br)cc12,-1,x,-2,-2,x,x,x,x
COc1ccccc1N1CCN(/N=C\c2sccc2C)CC1,8,3,5,6,2,-21,x,x
c1ccc(-c2nnc3sc(CN4CCc5ccccc54)cn23)cc1,4,4,22,35*,37,-4,30*,30*
O=C(Nc1ccccc1C(=O)O)c1ccc(Br)o1,-3,2,4,24*,-5,-16,-1,-3
C/C(=N\NC(=O)Cn1c(-c2ccccn2)nc2ccccc21)c1cccc(O)c1,0,3,1,-1,4,-10,x,x
O=C1/C(=C/c2cccnc2)SC(=S)N1N1CCOCC1,0,x,2,-1,x,x,x,x
O=C(O)Cc1csc(NC(=O)CSc2cccc(C(=O)O)n2)n1,2,x,-4,-5,x,x,x,x
CCn1c(SCc2c(F)cccc2Cl)nnc1-c1ccco1,x,2,-1,27*,9,-2,-2,4
COc1ccc(OC)c2c1C(=O)C(Cl)=C(Cl)C2=O,2,x,-4,66*,x,x,84*,92*
O=C(CSc1ccc(-c2ccccc2)nn1)Nc1ccc2c(c1)OCCO2,-1,3,8,46*,1,-16,-4,-14
Cc1ccc(OCn2c(=O)sc3ccccc32)cc1,0,4,2,2,-3,-26,x,x
CN1/C(=C\C(=O)C(F)F)C(C)(C)c2ccccc21,-1,2,4,-4,0,5,x,x
CCS(=O)(=O)CCSc1nc(C)cc(C)c1C#N,-2,6,7,100*,-1,6,-1,-7
O=C(Nc1cccc(C(=O)N2CCN(c3cccc(Cl)c3)CC2)c1)c1ccccc1,6,10,8,9,13,-23,x,x
Cc1cc(NC(=O)c2sc(Nc3ccc(F)cc3)nc2N)no1,2,3,23,98*,1,-55,65*,99*
